Measured values taken from PMC9532722 (Acta Pharmaceutica Sinica. B, 2022).
≈ marks a conversion by molar mass, not a printed value. Where “and” joins values, the source holds several entries; their conditions need not be identical. Equal entries are not always repeated. Where two headings read alike, the source gives them in different places.

Legend:
[1] = tested on: persistent AF canine model; experiment: Proarrhythmic risk; type: in vivo, beagle dogs; settings: 3 mg/kg i.v.; for peak increment of STVQT: at 3 h (dronedarone), 9 h (poyendarone), 1 h (amiodarone), n = 4
[2] = tested on: canine model of paroxysmal AF; settings: basic pacing cycle length of 200 ms; cited from earlier work
[3] = tested on: persistent AF canine model; experiment: Anti-atrial fibrillatory effect in persistent AF canine model; type: in vivo, beagle dogs
H9c2 cells = experiment: Concurrent cytotoxicity and ATP depletion; type: cell-based, rat; settings: 6 h
CYP3A4 [4] = target: T1, CYP3A4 (Homo sapiens, UniProt P08684); experiment: Metabolic stability, substrate depletion, rCYP3A4; type: in vitro ADME
Summary of the method: (§1)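 Substrate depletion. Test compound at 1 μmol/L incubated with NADPH generating system (NADP+, glucose 6-phosphate, glucose-6-phosphate dehydrogenase) and one enzyme source: human liver microsomes 0.5 mg/mL, rCYP3A4 10 pmol/mL or rCYP3A5 10 pmol/mL. Aliquots at set times quenched in ice-cold ACN with internal standard; parent measured by LC–MS/MS. Percent remaining versus time fitted to one-phase decay for CLint.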

human NaV1.5 channel = human NaV1.5 channel (Homo sapiens, UniProt Q14524); experiment: Whole-cell patch clamp, NaV1.5 peak current in transfected HEK293FT cells; type: cell-based
Summary of the method: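 HEK293FT cells grown in DMEM with 10% FBS at 37 °C, 5% CO2. Co-transfected with human NaV1.5 and β1-subunit plasmids; replated on coated coverslips 24 h before recording. Peak INa measured by whole-cell voltage clamp with test compound at 1–10 μmol/L: 5–6 kHz filter, >70% series-resistance compensation, P/4 leak subtraction. IC50 from variable-slope log(inhibitor)–response fit.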

CYP2J2 [5] = target: T2, CYP2J2 (Homo sapiens, UniProt P51589); type: biochemical; settings: co-incubation 2 h with NADPH
T2 sequence (P51589 1-502): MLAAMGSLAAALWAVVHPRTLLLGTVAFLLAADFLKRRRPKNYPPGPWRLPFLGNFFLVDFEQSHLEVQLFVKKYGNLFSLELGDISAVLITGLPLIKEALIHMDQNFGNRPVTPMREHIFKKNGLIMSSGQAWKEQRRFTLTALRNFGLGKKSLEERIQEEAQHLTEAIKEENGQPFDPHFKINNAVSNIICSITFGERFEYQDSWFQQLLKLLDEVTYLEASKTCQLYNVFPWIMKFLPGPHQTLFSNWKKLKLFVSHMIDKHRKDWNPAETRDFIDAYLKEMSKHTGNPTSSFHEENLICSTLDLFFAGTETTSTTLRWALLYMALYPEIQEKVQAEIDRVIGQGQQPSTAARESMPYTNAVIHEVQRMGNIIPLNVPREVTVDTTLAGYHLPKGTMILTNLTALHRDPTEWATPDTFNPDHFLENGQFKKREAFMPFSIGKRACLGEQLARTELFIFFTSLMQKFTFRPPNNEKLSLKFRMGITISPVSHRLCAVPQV

[6] = target: human CaV1.2 α1C cardiac isoform (Homo sapiens, UniProt Q13936); experiment: Whole-cell patch clamp, CaV1.2 peak current in transfected HEK293FT cells; type: cell-based
[7] = Effective permeability by PAMPA; type: physicochemical; settings: pH 7.4
CYP3A5 [8] = target: T3, CYP3A5 (Homo sapiens, UniProt P20815); experiment: Metabolic stability, substrate depletion, rCYP3A5; type: in vitro ADME
Summary of the method: as §1

CYP2J2 [9] = target: T2, CYP2J2; experiment: in vitro; type: biochemical
hiPSC-CMs = experiment: BTB variability in hiPSC-CMs; type: cell-based, human; settings: hiPSC-CM, 1 μmol/L
Summary of the method: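 Cardiomyocytes from hiPSC made by viral-free reprogramming of human foreskin fibroblasts. Exposed to test compound (0–10 μmol/L); MEA field potentials recorded 5 min at baseline and 5 min after dosing. Successive RR intervals plotted as Poincaré plots, giving SD1 (STVRR) and SD2 (LTVRR). One experiment in triplicate, mean ± SEM; groups compared with control by one-way ANOVA and Dunnett's test.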

CYP2J2 [10] = target: T2, CYP2J2; experiment: in vitro; type: in vitro ADME
[11] = Aqueous kinetic solubility; type: physicochemical; settings: universal aqueous buffer, pH 7.4
Summary of the method: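 Kinetic solubility: test compound from 10 mmol/L DMSO stock diluted into universal aqueous buffer, pH 7.4 (1% DMSO, v/v), then sonicated. Run in 3 filter-plate wells, agitated 24 h at 250 rpm at room temperature and filtered. Filtrate brought to 80:20 buffer/ACN. Solubility estimated from UV absorbance at 300 nm.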

[12] = Metabolic stability, substrate depletion, HLM; type: in vitro ADME; settings: human, human liver microsomes
Summary of the method: as §1

CYP3A4 [13] = target: T1, CYP3A4; experiment: Mechanism-based inactivation of CYP3A4, rivaroxaban as probe substrate; type: biochemical
Summary of the method: (§2)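 Two-step inactivation assay. Recombinant CYP3A4 or CYP3A5 (20 pmol/mL) pre-incubated at 37 °C with test compound (0–20 μmol/L) and NADPH system in potassium phosphate buffer. At set times, aliquots diluted 20-fold into rivaroxaban plus NADPH regenerating system and incubated 2 h. ACN quench; rivaroxaban morpholinone product measured by LC–MS/MS. kobs from log % activity versus time; kinact and KI from kobs versus concentration; n = 3, mean ± SEM.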

CYP3A5 [14] = target: T3, CYP3A5; experiment: Mechanism-based inactivation of CYP3A5, rivaroxaban as probe substrate; type: biochemical
Summary of the method: as §2

hKV11.1 (hERG) channel = hKV11.1 (hERG) channel (Homo sapiens, UniProt Q12809); experiment: Whole-cell patch clamp, KV11.1 tail current in transfected HEK293FT cells; type: cell-based
Summary of the method: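 HEK293FT cells grown in DMEM with 10% FBS at 37 °C, 5% CO2. Co-transfected with human KV11.1 and KCNE1 plasmids, then plated on poly-D-lysine coverslips. Test compound applied at 10 nmol/L–1 μmol/L under whole-cell voltage clamp: 1 kHz filter, >70% series-resistance compensation, P/4 leak subtraction. Pulses of 2.5 s from −80 to 20 mV; tail current recorded at −60 mV. IC50 from variable-slope log(inhibitor)–response fit.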

CYP2J2 [15] = target: T2, CYP2J2; type: biochemical; settings: CYP2J2-mediated astemizole O-desmethylation
[16] = hydrochloride 3 mg/kg i.v., conscious dogs

T1 sequence (P08684 whole entry): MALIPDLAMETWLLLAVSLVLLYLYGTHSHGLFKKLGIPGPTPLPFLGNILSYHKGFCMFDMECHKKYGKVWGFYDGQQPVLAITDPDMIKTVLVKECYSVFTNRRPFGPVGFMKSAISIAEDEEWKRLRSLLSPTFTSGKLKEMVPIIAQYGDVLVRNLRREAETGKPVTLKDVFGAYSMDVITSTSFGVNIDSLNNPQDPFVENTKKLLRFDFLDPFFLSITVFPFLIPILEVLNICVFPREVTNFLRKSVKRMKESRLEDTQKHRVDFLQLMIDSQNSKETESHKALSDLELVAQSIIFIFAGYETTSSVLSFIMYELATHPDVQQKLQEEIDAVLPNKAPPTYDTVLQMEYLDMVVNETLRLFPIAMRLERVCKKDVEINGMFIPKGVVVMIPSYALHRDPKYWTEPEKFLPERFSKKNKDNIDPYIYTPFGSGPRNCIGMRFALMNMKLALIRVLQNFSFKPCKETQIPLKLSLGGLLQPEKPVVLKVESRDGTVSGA
T3 sequence (P20815 whole entry): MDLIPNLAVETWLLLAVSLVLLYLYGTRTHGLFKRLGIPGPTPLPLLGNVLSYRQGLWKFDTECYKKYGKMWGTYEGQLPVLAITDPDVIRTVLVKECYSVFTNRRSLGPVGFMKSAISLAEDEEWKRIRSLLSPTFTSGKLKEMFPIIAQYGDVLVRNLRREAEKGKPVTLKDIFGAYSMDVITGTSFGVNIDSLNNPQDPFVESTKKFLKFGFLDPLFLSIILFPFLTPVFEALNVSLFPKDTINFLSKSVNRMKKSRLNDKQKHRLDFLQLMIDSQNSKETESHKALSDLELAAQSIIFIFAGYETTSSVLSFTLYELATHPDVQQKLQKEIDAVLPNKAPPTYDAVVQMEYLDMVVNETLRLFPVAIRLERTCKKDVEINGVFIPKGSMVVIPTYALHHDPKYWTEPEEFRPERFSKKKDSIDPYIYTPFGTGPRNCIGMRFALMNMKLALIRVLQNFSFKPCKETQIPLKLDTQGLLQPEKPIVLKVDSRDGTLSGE
human CaV1.2 α1C cardiac isoform, sequence (Q13936 17-2221): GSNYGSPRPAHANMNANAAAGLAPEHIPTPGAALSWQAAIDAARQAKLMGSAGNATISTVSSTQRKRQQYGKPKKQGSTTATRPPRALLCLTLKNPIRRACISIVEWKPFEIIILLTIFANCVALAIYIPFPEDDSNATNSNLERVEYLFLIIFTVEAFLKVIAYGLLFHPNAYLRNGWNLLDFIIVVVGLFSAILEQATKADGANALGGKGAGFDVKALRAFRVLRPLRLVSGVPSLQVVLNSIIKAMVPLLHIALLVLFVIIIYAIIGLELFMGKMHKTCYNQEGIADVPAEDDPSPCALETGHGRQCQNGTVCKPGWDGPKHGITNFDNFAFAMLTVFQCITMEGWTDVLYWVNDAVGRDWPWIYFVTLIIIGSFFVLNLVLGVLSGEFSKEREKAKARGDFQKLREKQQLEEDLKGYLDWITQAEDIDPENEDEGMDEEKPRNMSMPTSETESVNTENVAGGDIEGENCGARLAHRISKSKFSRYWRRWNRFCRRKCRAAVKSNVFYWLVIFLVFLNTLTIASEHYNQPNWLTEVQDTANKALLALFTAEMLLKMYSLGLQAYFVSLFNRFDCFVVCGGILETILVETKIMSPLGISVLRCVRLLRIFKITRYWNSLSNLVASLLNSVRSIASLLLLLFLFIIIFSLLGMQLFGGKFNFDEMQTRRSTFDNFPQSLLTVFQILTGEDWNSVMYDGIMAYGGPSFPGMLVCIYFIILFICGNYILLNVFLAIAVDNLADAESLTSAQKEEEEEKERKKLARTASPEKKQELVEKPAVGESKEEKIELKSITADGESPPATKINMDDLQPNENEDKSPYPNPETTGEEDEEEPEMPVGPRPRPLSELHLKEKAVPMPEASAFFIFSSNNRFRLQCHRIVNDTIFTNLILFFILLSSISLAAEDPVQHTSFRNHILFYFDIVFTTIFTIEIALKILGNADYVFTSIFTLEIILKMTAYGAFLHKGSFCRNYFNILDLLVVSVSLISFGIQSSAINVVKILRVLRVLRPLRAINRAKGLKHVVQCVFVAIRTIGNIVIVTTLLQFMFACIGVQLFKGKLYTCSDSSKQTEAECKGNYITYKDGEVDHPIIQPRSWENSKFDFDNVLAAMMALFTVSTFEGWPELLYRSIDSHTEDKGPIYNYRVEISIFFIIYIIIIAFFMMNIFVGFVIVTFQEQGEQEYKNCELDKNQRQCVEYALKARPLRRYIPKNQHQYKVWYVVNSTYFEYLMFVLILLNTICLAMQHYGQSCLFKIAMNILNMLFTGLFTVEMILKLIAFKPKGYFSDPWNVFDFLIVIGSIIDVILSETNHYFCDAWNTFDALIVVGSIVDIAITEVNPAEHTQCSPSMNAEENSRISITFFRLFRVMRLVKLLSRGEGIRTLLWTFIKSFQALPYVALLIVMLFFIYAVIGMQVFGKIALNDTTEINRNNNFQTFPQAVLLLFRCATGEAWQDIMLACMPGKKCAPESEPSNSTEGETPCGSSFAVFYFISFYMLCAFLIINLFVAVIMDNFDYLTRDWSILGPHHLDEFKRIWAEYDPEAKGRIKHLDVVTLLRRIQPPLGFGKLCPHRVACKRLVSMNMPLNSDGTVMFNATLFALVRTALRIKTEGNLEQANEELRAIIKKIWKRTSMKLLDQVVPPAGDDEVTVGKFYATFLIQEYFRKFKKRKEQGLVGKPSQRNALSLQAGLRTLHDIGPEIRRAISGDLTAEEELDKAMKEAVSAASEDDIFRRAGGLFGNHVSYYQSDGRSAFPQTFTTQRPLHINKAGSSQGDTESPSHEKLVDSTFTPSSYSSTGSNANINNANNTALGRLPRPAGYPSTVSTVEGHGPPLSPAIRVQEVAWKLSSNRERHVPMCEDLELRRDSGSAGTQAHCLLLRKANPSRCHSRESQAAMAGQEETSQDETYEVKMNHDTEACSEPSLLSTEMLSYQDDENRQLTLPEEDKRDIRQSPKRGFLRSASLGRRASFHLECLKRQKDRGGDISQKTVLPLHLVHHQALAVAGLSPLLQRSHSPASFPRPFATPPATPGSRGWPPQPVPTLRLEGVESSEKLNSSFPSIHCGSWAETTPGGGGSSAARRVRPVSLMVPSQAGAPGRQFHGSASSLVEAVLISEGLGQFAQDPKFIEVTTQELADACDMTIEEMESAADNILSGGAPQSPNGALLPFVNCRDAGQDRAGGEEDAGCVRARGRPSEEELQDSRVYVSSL
human CaV1.2 α1C cardiac isoform, sequence (Q08289 whole entry partner, canonical isoform): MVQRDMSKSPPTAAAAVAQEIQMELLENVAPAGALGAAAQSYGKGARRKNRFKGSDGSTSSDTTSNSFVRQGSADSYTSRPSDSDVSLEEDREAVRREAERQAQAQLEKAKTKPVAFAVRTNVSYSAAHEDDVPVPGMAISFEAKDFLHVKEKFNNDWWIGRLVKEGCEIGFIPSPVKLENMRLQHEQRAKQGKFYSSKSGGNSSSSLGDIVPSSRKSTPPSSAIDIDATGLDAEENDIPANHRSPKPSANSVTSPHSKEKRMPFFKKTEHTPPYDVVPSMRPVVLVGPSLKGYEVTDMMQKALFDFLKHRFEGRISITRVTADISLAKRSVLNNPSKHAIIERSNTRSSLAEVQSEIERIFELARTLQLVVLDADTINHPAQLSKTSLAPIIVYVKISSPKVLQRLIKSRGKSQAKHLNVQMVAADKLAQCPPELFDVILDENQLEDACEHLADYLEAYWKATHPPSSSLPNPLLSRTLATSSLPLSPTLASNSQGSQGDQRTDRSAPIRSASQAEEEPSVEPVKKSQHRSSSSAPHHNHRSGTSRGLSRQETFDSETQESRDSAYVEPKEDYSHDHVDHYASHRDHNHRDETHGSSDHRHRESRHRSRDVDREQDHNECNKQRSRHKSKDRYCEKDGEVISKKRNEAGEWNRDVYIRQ
human CaV1.2 α1C cardiac isoform, sequence (P54289 25-1103 partner): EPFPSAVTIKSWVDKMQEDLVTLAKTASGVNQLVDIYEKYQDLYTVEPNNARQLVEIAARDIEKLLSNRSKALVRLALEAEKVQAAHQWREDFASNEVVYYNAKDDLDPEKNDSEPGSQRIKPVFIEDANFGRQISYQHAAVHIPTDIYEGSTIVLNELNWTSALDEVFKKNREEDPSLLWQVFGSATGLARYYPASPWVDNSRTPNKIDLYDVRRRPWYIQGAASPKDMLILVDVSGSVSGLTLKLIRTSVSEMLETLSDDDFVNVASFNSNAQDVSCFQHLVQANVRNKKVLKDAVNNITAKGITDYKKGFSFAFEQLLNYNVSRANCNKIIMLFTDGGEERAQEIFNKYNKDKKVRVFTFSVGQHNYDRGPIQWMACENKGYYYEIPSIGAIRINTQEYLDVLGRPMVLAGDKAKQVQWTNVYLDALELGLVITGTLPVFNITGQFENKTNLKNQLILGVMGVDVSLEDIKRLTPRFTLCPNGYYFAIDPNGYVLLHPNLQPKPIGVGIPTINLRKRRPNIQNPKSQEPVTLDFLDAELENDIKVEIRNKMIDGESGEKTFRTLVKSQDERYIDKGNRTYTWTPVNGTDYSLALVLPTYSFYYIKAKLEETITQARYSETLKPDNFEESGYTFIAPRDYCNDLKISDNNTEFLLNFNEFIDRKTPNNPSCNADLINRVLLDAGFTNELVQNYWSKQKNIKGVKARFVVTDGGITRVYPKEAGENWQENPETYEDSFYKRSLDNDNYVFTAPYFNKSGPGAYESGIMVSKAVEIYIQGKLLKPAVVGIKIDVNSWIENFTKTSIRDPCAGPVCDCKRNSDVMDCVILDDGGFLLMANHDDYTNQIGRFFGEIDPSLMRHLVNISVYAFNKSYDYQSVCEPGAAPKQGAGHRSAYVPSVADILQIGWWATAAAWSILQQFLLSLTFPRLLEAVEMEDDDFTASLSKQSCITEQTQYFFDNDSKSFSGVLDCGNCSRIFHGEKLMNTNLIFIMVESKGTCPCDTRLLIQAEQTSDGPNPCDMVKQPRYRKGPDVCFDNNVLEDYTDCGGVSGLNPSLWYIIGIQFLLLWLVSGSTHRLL

CCCCc1oc2ccccc2c1C(=O)c1cc(I)c(OCCN(CC)CC)c(I)c1 [Amiodarone]
peak increment of STVQT [1]: 1.05 ± 0.41 ms
atrial effective refractory period prolongation [2]: -3 ms
inter-atrial conduction time prolongation [2]: +1 ms
spontaneous AF recurrence, time after the termination of AF ([3]; hydrochloride 3 mg/kg i.v., animal #1): 5.2 h
time of AF termination after the start of administration (individual animals) [3, 16]: 7.7 h and 5.9 h

CCCCc1oc2ccc(NS(C)(=O)=O)cc2c1C(=O)c1ccc(OCCCN(CCCC)CCCC)cc1 [Dronedarone]
fold higher cytotoxicity than poyendarone (H9c2 cells): 22 fold
fold more potent decrease of intracellular ATP than poyendarone (H9c2 cells): 13 fold
half-life at 1 μmol/L (CYP3A4 [4]; human, recombinant CYP3A4 (rCYP3A4)): 8.05 min
Intrinsic clearance, CLint (CYP3A4 [4]; rCYP3A4): 0.86 µL/min/pmol
IC50 (human NaV1.5 channel): 3.41 µM
period after administration with increased STVQT [1]: 0.5 to 12 h
STVQT relative to the critical border for early afterdepolarization ([1]; throughout observation period): intermittently elevated STVQT
peak increment of STVQT [1]: 3.06 ± 0.80 ms
inhibition of CYP2J2-mediated AA metabolism to EETs (in words) (CYP2J2 [5]): inhibits CYP2J2-mediated AA metabolism in a concentration-dependent manner
IC50 [6]: 1.96 µM
Papp at 16 h [7]: 3.46 ×10⁻⁶ cm/s
half-life at 1 μmol/L (CYP3A5 [8]; human, recombinant CYP3A5 (rCYP3A5)): 12.2 min
Intrinsic clearance, CLint (CYP3A5 [8]; rCYP3A5): 0.57 µL/min/pmol
atrial effective refractory period prolongation [2]: +4 ms
inter-atrial conduction time prolongation [2]: +13 ms
kinact/KI (CYP2J2 [9]; CYP2J2, rivaroxaban substrate): 7.85e-05 M⁻¹ s⁻¹
KI (CYP2J2 [9]; CYP2J2, rivaroxaban substrate, mean ± SEM): 8.47 ± 3.96 µM
kinact (CYP2J2 [9]; human): 0.000667 s⁻¹
MBI of CYP2J2-mediated rivaroxaban hydroxylation (in words) (CYP2J2 [9]; rivaroxaban as probe substrate): potently inactivated
long-term variability (LTVRR), fold compared to poyendarone (hiPSC-CMs): 3 fold
short-term variability (STVRR), fold compared to poyendarone (hiPSC-CMs): 4 fold
half-life at 1 μmol/L (CYP2J2 [10]; human, recombinant enzyme): 3.95 min
Intrinsic clearance, CLint (CYP2J2 [10]; rCYP2J2): 0.88 µL/min/pmol
solubility at 24 h [11]: 3.22 ± 0.34 µg/mL (≈ 5.78 µM)
animals in which persistent AF was terminated ([3]; hydrochloride 3 mg/kg i.v. over 30 s, conscious dogs, 21 h observation): 2 out of 4
time of AF termination after the start of administration (individual animals) [3, 16]: 5.2 h and 10.6 h
half-life at 1 μmol/L [12]: 10.4 min
microsomal CLint at 1 μmol/L [12]: 13.3 µL/min/mg
kinact/KI (CYP3A4 [13]): 8.42e-05 M⁻¹ s⁻¹
kinact/KI (CYP3A4 [13]; as printed in text): 83.3 M⁻¹ s⁻¹
KI (CYP3A4 [13]; mean ± SEM): 5.3 ± 2.95 µM
kinact/KI (CYP3A5 [14]; CYP3A5, rivaroxaban substrate): 0.000121 M⁻¹ s⁻¹
KI (CYP3A5 [14]; CYP3A5, rivaroxaban substrate, mean ± SEM): 4.44 ± 1.76 µM
kinact (CYP3A5 [14]; human, recombinant CYP3A5 (rCYP3A5), probe rivaroxaban): 0.000538 s⁻¹
IC50 (hKV11.1 (hERG) channel): 0.16 µM
kinact/KI (CYP2J2 [15]): 8300 M⁻¹ s⁻¹
